Sampled rows, rich in hits. Any-hit rate of the full collection: about 1.8%.
M5 PAM: CHRM5 positive allosteric modulation | P08912 | CHO-K1 hM5, Fluo-8 calcium, ACh EC20 PAM; 0% = ACh EC20, 100% = ACh EC100 | activation, % at 3 µM | hit rate 0.3% among 360,000 | AID 624038;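 active = activation above the run cutoff, the mean activation of all test compounds plus 3 SD, cut at about 18% in these data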
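System: CHO-K1 cell line with stable human muscarinic M5 receptor expression | Also added: EC20 acetylcholine as agonist stimulus | Compound: One concentration, 3 µM final (nominal) | Timing: Fluo-8 loading 80 min at 37 °C plus 30 min room temperature | Measured by: Fluo-8 calcium dye fluorescence, kinetic read | Read-out basis: % activation, ACh-normalized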
M4 ag: CHRM4 agonism in calcium assay; hit rate 0.14% among 360,000; activation, % at 3 µM; CHO-K1 hM4/Gqi5, Fluo-8 calcium fluorescence; vehicle 0%, full acetylcholine response 100%;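 active = activation above the run mean over all test wells plus 3 SD, cut at about 32% in these data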;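 note: peak over basal fluorescence ratio per well then scaled between controls; 0% = DMSO wells and 100% = acetylcholine at EC100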
Target sequence (P08173 whole entry, looked up): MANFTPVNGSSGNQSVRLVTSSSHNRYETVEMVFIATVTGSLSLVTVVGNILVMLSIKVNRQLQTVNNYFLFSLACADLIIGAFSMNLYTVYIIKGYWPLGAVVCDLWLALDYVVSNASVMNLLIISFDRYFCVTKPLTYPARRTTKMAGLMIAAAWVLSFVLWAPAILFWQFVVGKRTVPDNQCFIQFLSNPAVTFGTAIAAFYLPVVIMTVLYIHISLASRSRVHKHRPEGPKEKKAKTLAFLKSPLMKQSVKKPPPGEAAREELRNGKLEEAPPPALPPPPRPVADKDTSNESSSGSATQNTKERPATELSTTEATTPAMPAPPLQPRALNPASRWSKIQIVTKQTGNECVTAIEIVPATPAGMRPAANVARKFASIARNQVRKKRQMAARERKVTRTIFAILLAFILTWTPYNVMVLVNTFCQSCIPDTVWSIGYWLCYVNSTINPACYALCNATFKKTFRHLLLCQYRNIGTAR
M5 ag: agonists of human muscarinic M5 receptor (CHRM5); CHO-K1 hM5 cells, Fluo-8 calcium fluorescence; 0% DMSO wells, 100% maximal acetylcholine response; activation, % at 3 µM; hit rate 0.19% among 360,000;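 active = activation above the run's mean over test compounds plus 3 SD, cut at about 23% in these data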;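 note: signal is peak over basal fluorescence ratio across the kinetic read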
M4 PAM: CHRM4 positive allosteric modulation; P08173; CHO-K1 hM4/Gqi5, Fluo-8 calcium fluorescence, ACh EC20; 0% = ACh EC20, 100% = maximal ACh; activation, % at 3 µM; hit rate 0.4% among 360,000; AID 624126;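 active = activation above its plate's cutoff, the mean activation of sample wells plus 3 SD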
CHRM4 antagonist: antagonists of human muscarinic M4 receptor (CHRM4). hit rate 0.73% among 360,000. CHO-hM4 cells, ACh EC80, Fluo-8 calcium fluorescence. inhibition, % at 3 µM. P08173;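 active = inhibition above its plate's cutoff, the mean inhibition of sample wells plus 3 SD, cut at about 27% in these data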;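 note: 0% = acetylcholine EC80 with DMSO and 100% = DMSO without agonist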
M5 antag: antagonists of human muscarinic M5 receptor (CHRM5); inhibition, % at 3 µM; AID 624040; P08912; hit rate 0.59% among 360,000; CHO-hM5 cells, Fluo-8 calcium fluorescence, ACh EC80;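 active = inhibition above a per-plate cutoff, the mean of that plate's test compounds plus 3 SD, cut at about 27% in these data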;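 note: 0% = acetylcholine EC80 with DMSO and 100% = DMSO without agonist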
* marks the source's active call; other numbers are inactive results.

SMILES	M5 PAM	M4 ag	M5 ag	M4 PAM	CHRM4 antagonist	M5 antag
COc1ccccc1CNC(=O)Nc1nc(C(N)Cc2ccc(Cl)cc2)cs1 (stereo unspecified)	-1	15	6	-4	27*	4
O=C(Nc1nnc(-c2ccco2)o1)C1CC1	23*	2	6	13	-4	-8
CC(C)=CC(=O)O[C@@H]1Cc2c(ccc3ccc(=O)oc23)OC1(C)C	25*	-2	-7	15	-13	-1
O=C(c1ccc2c(c1)OCO2)C1CCCN(Cc2ccccc2OC(F)F)C1 (stereo unspecified)	-14	2	-8	-15	40*	27
CCCCOc1cccc(C(=O)Nc2ccc(N3CCN(CC)CC3)cc2)c1	-30	3	-12	-17	11	39*
COc1cccc2c1OCC/C2=N\NC(=O)COc1ccccc1C	-4	4	1	23*	-2	4
CCOC(=O)c1cnc2ccccc2c1NCCO	-10	0	-12	5	0	0
O=c1oc(-c2ccccc2F)nc2scc(-c3ccccc3)c12	3	0	1	-2	0	8
COc1ccc([N+](=O)[O-])c(S(=O)(=O)c2ccc(Cl)cc2)n1	6	23	12	-11	22	18
Cc1cc(OCc2cc(C(=O)N3CCN(CC4CC4)CC3)no2)cc(C)c1Cl	-8	6	-5	-8	-6	-3
Cc1cc(=O)n2nc(N3CCCC(C(=O)NCc4ccccc4C)C3)sc2n1 (stereo unspecified)	-1	0	-2	0	-15	5
Cc1ccc(NC(=O)c2ccc3c(c2)[nH]c(=O)n3C(C)C)cc1	-16	5	-1	-9	1	28*
COc1ccc(S(=O)(=O)Nc2cccc(/C=C/C(=O)O)c2)cc1	0	-1	-1	12	1	3
CCC(=O)N1Cc2cc(C(=O)Nc3nccs3)nc(-c3cccc(-c4ccccc4OC)c3)c2[C@H]1CCO	-22	23	6	-11	27*	8
Fc1cccc(F)c1/C=N/NC(=S)Nc1cccnc1	-3	0	-3	-3	11	6
COc1ccc(Oc2c(C)oc3c(CN(C)C)c(O)ccc3c2=O)cc1	-16	1	-8	-17	44*	2
c1ccc(-n2ncc3c(NCC4CCCO4)ncnc32)cc1 (stereo unspecified)	-17	4	-5	-4	-1	15
CCCc1cc(C(=O)OC)c2ccccc2n1	5	0	-1	-8	8	-3
O=C(Nc1nccs1)c1ncc(Cl)c(Cl)c1Cl	-7	1	-3	-9	14	30*
CC(C)Cn1c(-c2ccncc2)n[nH]c1=S	2	1	-2	5	-6	2
COc1cccc(CNC(=O)CCNS(=O)(=O)c2ccc3[nH]c(=O)oc3c2)c1	6	0	-3	16*	-4	-4
C/C(N)=C(/C#N)C(=O)CSc1nc2scc(-c3ccccc3)c2c(=O)n1C	8	2	4	5	2	4
COc1ccc2cc(C3=CC(=O)CC(C)(C)C3=O)ccc2c1	-6	15	1	-7	-4	11
CC(/C=N/n1c(-c2ccc(Cl)cc2)n[nH]c1=S)=C\c1ccco1	-4	0	2	0	2	2
O=C(O)CC1(CC(=O)Nc2cc(F)ccc2Cl)CCCCC1	0	0	-2	-8	0	4
O=C(NCCN1CCOCC1)N1c2ccccc2Sc2ccccc21	-29	1	-13	-15	38*	59*
